From ChEMBL document CHEMBL2203081 (Bioorg Med Chem Lett, 2012)

Tests used:
[1] = target: Casein kinase I isoform alpha-like (Homo sapiens) (UniProt Q8N752); test: Inhibition of CSNK1A1L assessed as residual activity at 10 uM relative to control
Outline: (§1)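 Competition kinase-binding assay (KINOMEscan) across a non-redundant panel of 329 kinases beyond the radiometric panel; residual binding expressed relative to control.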

[2] = target: STE20/SPS1-related proline-alanine-rich protein kinase (Homo sapiens) (UniProt Q9UEW8); test: Inhibition of STK39 assessed as residual activity at 10 uM relative to control
[3] = target: Phosphatidylinositol 4-phosphate 5-kinase type-1 alpha (Homo sapiens) (UniProt Q99755); test: Inhibition of PIP5K1A assessed as residual activity at 10 uM relative to control
[4] = target: Serine/threonine-protein kinase PknB (Mycobacterium tuberculosis) (UniProt P9WI81); test: Inhibition of Mycobacterium tuberculosis PKNB assessed as residual activity at 10 uM relative to control
Serine/threonine-protein kinase PknB (Mycobacterium tuberculosis), sequence (P9WI81 whole entry): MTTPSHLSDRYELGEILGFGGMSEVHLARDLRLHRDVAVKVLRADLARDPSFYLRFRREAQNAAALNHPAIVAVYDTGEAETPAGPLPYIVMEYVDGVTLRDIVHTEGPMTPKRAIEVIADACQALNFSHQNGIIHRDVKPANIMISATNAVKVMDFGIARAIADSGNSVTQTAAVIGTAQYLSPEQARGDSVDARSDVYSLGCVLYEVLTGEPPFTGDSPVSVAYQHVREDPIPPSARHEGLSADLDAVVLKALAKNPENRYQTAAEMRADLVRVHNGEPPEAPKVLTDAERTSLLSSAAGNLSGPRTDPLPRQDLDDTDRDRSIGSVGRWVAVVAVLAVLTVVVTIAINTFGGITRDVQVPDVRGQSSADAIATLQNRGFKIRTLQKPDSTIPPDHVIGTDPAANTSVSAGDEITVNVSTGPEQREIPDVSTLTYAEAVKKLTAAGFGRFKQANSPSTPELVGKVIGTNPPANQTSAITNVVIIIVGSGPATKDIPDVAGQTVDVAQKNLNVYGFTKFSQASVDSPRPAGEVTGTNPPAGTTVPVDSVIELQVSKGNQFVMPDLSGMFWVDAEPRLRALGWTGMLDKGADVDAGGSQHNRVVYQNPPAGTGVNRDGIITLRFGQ

[5] = target: Dual specificity protein kinase CLK3 (Homo sapiens) (UniProt P49761); test: Inhibition of CLK3 assessed as residual activity at 10 uM relative to control; outline: as §1
[6] = target: ALK tyrosine kinase receptor (Homo sapiens) (UniProt Q9UM73); test: Inhibition of ALK assessed as residual activity at 10 uM relative to control
[7] = target: NT-3 growth factor receptor (Homo sapiens) (UniProt Q16288); test: Inhibition of TRKC assessed as residual activity at 10 uM relative to control
[8] = target: MAP/microtubule affinity-regulating kinase 3 (Homo sapiens) (UniProt P27448); test: Inhibition of MARK3 assessed as residual activity at 10 uM relative to control
[9] = target: Serine/threonine-protein kinase Nek6 (Homo sapiens) (UniProt Q9HC98); test: Inhibition of NEK6 assessed as residual activity at 10 uM relative to control
[10] = target: Tyrosine-protein kinase CSK (Homo sapiens) (UniProt P41240); test: Inhibition of CSK assessed as residual activity at 1 uM
Outline: (§2)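 Radioactivity-based enzymatic assay against a panel of 131 kinases (Dundee profiling). Activity remaining was measured with compound present at the stated concentration.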

[11] = target: Serine/threonine-protein kinase 24 (Homo sapiens) (UniProt Q9Y6E0); test: Inhibition of MST3 assessed as residual activity at 10 uM relative to control
Serine/threonine-protein kinase 24 (Homo sapiens), sequence (Q9Y6E0 whole entry, looked up): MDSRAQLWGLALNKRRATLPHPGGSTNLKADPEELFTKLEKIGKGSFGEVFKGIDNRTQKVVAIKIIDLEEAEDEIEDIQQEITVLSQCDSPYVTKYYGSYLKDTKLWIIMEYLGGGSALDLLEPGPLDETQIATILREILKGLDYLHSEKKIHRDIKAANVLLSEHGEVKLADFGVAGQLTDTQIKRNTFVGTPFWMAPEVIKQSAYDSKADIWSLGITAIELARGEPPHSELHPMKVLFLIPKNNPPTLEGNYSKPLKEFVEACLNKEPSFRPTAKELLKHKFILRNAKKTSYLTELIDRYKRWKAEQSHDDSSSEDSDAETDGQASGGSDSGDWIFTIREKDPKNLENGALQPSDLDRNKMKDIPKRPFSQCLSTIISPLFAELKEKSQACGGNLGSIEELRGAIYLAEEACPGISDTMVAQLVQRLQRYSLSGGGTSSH

[12] = Inhibition of AMPK assessed as residual activity at 10 uM
[13] = target: Serine/threonine-protein kinase N2 (Homo sapiens) (UniProt Q16513); test: Inhibition of PKN2 assessed as residual activity at 10 uM relative to control
Serine/threonine-protein kinase N2 (Homo sapiens), sequence (Q16513 whole entry, looked up): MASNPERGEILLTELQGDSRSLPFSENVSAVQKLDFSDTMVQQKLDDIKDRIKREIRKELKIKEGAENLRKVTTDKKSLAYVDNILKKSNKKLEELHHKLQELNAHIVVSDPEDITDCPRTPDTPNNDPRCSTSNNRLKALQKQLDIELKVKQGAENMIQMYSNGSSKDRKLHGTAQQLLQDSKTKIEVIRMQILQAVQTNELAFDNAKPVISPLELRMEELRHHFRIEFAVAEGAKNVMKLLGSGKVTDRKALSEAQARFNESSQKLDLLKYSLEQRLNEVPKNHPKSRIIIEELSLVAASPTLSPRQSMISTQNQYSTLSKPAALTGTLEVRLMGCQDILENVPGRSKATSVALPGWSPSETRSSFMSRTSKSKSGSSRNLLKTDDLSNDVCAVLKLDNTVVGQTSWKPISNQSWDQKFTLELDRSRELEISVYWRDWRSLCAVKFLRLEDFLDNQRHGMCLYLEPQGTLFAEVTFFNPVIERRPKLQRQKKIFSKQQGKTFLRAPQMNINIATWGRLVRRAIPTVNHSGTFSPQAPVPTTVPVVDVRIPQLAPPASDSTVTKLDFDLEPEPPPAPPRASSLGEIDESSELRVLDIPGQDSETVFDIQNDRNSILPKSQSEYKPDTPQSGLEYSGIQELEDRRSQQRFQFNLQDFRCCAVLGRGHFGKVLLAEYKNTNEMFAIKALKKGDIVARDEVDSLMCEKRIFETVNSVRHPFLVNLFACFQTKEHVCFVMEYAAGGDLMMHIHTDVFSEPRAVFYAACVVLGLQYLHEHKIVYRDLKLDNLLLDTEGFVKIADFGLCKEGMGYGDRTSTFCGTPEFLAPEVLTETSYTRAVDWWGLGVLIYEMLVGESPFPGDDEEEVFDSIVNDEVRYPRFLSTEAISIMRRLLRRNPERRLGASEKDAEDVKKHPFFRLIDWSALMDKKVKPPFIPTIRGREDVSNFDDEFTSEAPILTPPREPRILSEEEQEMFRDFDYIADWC

[14] = target: Serine/threonine-protein kinase DCLK2 (Homo sapiens) (UniProt Q8N568); test: Inhibition of DCAMKL2 assessed as residual activity at 10 uM relative to control; outline: as §1
[15] = target: T1, Ephrin type-B receptor 2 (Homo sapiens) (UniProt P29323); test: Inhibition of EPH-B2 assessed as residual activity at 1 uM
T1 sequence (whole entry): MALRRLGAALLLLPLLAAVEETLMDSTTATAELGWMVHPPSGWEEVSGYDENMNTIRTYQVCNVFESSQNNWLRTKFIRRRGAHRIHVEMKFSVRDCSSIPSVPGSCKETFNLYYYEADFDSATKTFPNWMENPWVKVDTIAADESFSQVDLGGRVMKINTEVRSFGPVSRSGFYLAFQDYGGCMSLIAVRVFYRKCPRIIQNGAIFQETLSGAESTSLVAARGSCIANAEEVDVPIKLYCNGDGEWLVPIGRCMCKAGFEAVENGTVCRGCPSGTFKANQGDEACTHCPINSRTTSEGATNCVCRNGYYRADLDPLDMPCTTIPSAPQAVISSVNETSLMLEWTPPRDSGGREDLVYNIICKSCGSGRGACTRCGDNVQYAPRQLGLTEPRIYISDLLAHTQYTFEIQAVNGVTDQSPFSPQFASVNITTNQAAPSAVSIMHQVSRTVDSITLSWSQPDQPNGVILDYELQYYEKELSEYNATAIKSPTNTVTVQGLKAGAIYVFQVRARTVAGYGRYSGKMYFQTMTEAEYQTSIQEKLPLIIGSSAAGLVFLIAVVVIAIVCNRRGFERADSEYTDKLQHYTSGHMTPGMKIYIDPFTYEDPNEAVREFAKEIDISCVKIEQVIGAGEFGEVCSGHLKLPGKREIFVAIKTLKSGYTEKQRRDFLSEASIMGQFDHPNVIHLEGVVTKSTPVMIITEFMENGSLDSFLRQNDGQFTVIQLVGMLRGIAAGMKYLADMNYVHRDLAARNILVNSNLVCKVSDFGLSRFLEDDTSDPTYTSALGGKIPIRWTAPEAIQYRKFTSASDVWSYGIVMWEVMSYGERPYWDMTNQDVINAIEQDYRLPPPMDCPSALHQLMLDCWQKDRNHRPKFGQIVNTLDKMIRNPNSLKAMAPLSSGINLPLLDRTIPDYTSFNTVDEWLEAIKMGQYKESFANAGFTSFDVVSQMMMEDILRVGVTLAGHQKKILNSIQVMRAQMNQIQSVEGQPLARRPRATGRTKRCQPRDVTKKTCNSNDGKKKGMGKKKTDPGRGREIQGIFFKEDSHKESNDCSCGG
Outline: (§3)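 Standard radioactivity-based enzymatic kinase assays on a 131-kinase panel run by the Dundee profiling service; residual kinase activity recorded.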

[16] = system: Receptor-type tyrosine-protein kinase FLT3 (Homo sapiens), P36888 [D835Y]; test: Inhibition of FLT3 D835Y mutant assessed as residual activity at 10 uM relative to control
[17] = target: Casein kinase I isoform alpha (Homo sapiens) (UniProt P48729); test: Inhibition of CSNK1A1 assessed as residual activity at 10 uM relative to control; outline: as §1
Casein kinase I isoform alpha (Homo sapiens), sequence (P48729 2-337 limits assumed): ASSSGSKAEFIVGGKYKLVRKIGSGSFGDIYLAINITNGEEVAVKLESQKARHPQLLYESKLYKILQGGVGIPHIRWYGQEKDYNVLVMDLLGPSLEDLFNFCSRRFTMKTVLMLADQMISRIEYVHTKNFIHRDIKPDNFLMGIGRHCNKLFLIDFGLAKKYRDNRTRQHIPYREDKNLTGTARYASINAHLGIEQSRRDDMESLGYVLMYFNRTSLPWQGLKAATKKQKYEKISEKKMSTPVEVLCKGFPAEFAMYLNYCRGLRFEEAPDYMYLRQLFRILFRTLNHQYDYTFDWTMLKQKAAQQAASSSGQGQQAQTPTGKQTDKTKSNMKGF

[18] = target: Activin receptor type-1B (Homo sapiens) (UniProt P36896); test: Inhibition of ACVR1B assessed as residual activity at 10 uM relative to control
Activin receptor type-1B (Homo sapiens), sequence (P36896 whole entry): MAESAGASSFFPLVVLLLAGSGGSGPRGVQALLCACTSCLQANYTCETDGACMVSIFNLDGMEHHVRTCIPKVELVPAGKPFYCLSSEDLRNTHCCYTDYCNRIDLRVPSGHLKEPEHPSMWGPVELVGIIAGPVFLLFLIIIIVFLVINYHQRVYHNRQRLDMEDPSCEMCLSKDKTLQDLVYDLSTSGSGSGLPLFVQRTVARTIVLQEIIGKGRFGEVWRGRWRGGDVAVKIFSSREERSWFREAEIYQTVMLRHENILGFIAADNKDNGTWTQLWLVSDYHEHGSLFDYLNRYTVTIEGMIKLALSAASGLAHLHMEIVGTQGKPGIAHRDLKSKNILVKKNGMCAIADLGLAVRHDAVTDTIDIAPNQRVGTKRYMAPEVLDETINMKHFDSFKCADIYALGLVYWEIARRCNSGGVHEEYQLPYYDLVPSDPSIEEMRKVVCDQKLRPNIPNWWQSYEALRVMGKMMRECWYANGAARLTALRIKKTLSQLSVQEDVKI

[19] = target: Mitogen-activated protein kinase 4 (Homo sapiens) (UniProt P31152); test: Inhibition of ERK4 assessed as residual activity at 10 uM relative to control
[20] = target: Ephrin type-B receptor 4 (Homo sapiens) (UniProt P54760); test: Inhibition of EPH-B4 assessed as residual activity at 10 uM; outline: as §2
Ephrin type-B receptor 4 (Homo sapiens), sequence (P54760 whole entry): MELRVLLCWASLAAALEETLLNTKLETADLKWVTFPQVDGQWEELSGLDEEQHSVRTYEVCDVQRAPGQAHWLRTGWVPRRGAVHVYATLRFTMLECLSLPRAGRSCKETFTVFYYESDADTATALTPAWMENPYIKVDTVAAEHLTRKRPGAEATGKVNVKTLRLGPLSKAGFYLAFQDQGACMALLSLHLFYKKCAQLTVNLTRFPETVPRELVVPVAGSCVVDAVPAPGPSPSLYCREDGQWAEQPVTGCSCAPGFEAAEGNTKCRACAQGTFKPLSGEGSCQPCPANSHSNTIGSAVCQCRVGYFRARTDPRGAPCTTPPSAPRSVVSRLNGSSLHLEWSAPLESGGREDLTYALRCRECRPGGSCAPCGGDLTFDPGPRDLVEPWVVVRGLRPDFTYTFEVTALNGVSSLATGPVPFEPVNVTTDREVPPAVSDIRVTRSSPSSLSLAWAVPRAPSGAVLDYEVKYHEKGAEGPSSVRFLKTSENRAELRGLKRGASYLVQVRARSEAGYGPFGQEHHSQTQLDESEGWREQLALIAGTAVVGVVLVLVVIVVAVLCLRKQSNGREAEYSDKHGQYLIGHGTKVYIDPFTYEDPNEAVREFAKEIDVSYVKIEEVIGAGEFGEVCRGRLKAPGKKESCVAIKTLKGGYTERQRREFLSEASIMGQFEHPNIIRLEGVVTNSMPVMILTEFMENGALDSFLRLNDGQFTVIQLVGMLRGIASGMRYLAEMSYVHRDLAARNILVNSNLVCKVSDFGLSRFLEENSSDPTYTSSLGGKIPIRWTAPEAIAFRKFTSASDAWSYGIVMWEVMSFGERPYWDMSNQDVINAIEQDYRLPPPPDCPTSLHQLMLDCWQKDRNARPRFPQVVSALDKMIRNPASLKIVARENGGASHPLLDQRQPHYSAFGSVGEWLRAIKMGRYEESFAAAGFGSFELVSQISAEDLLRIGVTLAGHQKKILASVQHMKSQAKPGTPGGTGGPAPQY

[21] = target: Serine/threonine-protein kinase N2 (Homo sapiens) (UniProt Q16513); test: Inhibition of PRK2 assessed as residual activity at 10 uM
[22] = target: AP2-associated protein kinase 1 (Homo sapiens) (UniProt Q2M2I8); test: Inhibition of AAK1 assessed as residual activity at 10 uM relative to control
AP2-associated protein kinase 1 (Homo sapiens), sequence (Q2M2I8 whole entry, looked up): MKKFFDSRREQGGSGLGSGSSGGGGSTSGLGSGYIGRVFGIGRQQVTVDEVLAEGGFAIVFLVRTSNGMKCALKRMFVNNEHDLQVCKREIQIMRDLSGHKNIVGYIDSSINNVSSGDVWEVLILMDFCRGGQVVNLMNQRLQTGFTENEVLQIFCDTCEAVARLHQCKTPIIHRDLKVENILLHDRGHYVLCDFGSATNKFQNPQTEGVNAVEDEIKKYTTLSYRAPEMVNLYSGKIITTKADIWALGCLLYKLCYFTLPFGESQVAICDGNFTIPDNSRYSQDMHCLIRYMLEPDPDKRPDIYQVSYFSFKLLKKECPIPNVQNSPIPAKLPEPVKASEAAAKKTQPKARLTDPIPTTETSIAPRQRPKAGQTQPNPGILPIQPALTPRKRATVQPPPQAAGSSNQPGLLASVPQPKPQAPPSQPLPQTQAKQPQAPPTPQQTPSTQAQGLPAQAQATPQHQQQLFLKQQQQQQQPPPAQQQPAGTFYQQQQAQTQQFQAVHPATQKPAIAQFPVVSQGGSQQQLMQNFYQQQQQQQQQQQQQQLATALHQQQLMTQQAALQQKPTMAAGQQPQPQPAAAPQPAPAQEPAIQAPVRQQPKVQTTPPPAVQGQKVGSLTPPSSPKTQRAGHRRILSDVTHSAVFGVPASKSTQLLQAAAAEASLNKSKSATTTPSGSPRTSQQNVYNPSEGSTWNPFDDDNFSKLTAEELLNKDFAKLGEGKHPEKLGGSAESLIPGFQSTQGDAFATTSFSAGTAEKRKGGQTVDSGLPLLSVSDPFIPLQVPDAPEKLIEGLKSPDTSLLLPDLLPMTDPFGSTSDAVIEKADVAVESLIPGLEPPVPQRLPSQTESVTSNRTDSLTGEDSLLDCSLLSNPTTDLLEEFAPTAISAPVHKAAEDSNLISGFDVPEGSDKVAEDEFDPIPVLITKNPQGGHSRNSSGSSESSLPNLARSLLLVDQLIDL

[23] = target: Ephrin type-B receptor 6 (Homo sapiens) (UniProt O15197); test: Inhibition of EPHB6 assessed as residual activity at 10 uM relative to control; outline: as §1
[24] = target: Tyrosine-protein kinase SYK (Homo sapiens) (UniProt P43405); test: Inhibition of SYK assessed as residual activity at 1 uM
[25] = target: Ephrin type-B receptor 4 (Homo sapiens) (UniProt P54760); test: Inhibition of EPH-B4 assessed as residual activity at 1 uM; outline: as §3

In the case of `O=C(Nc1cccnc1)c1cc(-c2ccnc(F)c2)ccc1OCc1ccccc1`, the Activity [1] is reported as 40%, the Activity [2] is reported as 63% and the Activity [3] is reported as 73%. The Activity [4] was 72%, the Activity [5] was 58% and the Activity [6] was 7.2%. For the same compound, the Activity [7] was 62%, the Activity [8] was 50% and the Activity [9] was 50%. The Activity [10] was 104%, the Activity [11] was 63% and the Activity [12] was 90%. It also gave an Activity [13] of 20%, an Activity [14] of 48% and an Activity [15] of 123%. The Activity [16] was 5.8%, the Activity [17] was 60% and the Activity [18] was 43%. It also gave an Activity [19] of 59%, an Activity [20] of 108% and an Activity [21] of 79%. The Activity [22] was 67%, the Activity [23] was 61% and the Activity [24] was 115%. It also gave an Activity [25] of 118%.
